The source made the active and inactive calls. The calls are words filed in the database; no cut-off is given here.
Experiments:
SK-MEL-24 = assay: Cytotoxicity against human SK-MEL-24 cells assessed as reduction in cell viability measured after 24 hrs by MTT assay; format: functional, cell-based; conditions: SK-MEL-24, 24 h
[1] = Cytotoxicity against human C3PV cells assessed as reduction in cell viability measured after 24 hrs by MTT assay; format: cell-based
RPMI-7951 = assay: Cytotoxicity against human RPMI7951 cells assessed as reduction in cell viability measured after 24 hrs by MTT assay; format: functional, cell-based; conditions: RPMI-7951, 24 h
[2] = molecular target: T1, DNA topoisomerase 1 (Homo sapiens) (UniProt P11387); assay: Inhibition of human TOP1B-medaited negatively supercoiled pBlue-Script KSII(+) DNA relaxation at 0.3 to 30 uM by ethidium bromide staining based gel electrophoresis method
T1 sequence (whole entry): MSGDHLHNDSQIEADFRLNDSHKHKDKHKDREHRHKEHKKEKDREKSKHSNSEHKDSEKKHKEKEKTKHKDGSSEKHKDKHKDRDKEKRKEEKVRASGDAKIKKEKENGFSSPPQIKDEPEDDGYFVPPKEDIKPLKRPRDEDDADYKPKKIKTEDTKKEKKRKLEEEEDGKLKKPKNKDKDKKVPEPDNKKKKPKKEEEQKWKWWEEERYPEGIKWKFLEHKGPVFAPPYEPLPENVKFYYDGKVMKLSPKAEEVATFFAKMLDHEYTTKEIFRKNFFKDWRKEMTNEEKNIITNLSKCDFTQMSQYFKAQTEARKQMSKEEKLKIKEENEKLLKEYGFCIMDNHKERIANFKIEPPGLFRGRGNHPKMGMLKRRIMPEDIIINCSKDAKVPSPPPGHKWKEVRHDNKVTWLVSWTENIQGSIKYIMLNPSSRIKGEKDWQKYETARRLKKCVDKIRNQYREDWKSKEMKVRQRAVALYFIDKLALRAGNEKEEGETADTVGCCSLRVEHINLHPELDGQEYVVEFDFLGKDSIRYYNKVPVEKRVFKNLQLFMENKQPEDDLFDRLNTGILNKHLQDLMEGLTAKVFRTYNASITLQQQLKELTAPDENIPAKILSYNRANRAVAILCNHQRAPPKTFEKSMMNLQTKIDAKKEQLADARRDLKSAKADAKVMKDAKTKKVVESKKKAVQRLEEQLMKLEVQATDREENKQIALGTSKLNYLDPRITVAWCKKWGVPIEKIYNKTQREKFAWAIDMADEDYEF

[3] = molecular target: T1, DNA topoisomerase 1 (Homo sapiens); assay: Inhibition of human TOP1B expressed in Saccharomyces cerevisiae EKY3 lacking top1 assessed as reduction in yeast cell growth at 1 to 30 uM
How it was run: (§1)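 Wild-type human Top1 overexpressed from plasmids under the Gal-1–10 promoter in S. cerevisiae EKY3, which lacks the endogenous enzyme. Yeast growth sensitivity scored across compound concentrations. Controls were untreated cells and DMSO vehicle.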

[4] = molecular target: T1, DNA topoisomerase 1 (Homo sapiens); assay: Inhibition of human TOP1B expressed in Saccharomyces cerevisiae EKY3 lacking top1 assessed as reduction in yeast cell growth at 30 uM; how it was run: as §1
[5] = molecular target: T1, DNA topoisomerase 1 (Homo sapiens); assay: Inhibition of human TOP1B expressed in Saccharomyces cerevisiae EKY3 lacking top1 assessed as reduction in yeast cell growth at 10 uM; how it was run: as §1
[6] = molecular target: T1, DNA topoisomerase 1 (Homo sapiens); assay: Inhibition of human TOP1B expressed in Saccharomyces cerevisiae EKY3 lacking top1 assessed as induction of cell cycle defect at 30 uM measured after 24 hrs
Homo sapiens = species on record: Homo sapiens; assay: Inhibition of human TOP1B G363C mutant expressed in Saccharomyces cerevisiae EKY3 lacking top1 assessed as reduction in yeast growth at 1 to 30 uM
How it was run: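 Human Top1 G363C mutant (glycine 363 to cysteine, camptothecin-resistant) expressed from plasmids under the Gal-1–10 promoter in S. cerevisiae EKY3, which lacks the endogenous enzyme. Yeast growth sensitivity read at a range of compound concentrations. Controls were untreated cells and DMSO vehicle.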

[7] = molecular target: T1, DNA topoisomerase 1 (Homo sapiens); assay: Inhibition of human TOP1B-medaited negatively supercoiled pBlue-Script KSII(+) DNA relaxation at 300 nM by ethidium bromide staining based gel electrophoresis method
[8] = molecular target: T1, DNA topoisomerase 1 (Homo sapiens); assay: Inhibition of human TOP1B expressed in Saccharomyces cerevisiae EKY3 lacking top1 assessed as reduction in yeast growth at 3 uM; how it was run: as §1

SMILES: CC[C@@]1(O)C(=O)OCc2c1cc1n(c2=O)Cc2cc3ccccc3nc2-1 [CAMPTOTHECIN]
- IC50 (SK-MEL-24): 460 nM
- IC50 [1]: 450 nM
- IC50 (RPMI-7951): 220 nM

SMILES: CC[C@@]1(OC(=O)CCC(=O)O[C@@H]2O[C@@H]3O[C@]4(C)CC[C@H]5[C@H](C)CC[C@@H]([C@H]2C)[C@@]35OO4)C(=O)OCc2c1cc1n(c2=O)Cc2cc3ccccc3nc2-1
- IC50 (SK-MEL-24): 850 nM
- IC50 [1]: 300 nM
- inhibition [2]: Active
- inhibition [3]: Active
- IC50 (RPMI-7951): 17300 nM

SMILES: C[C@H]1[C@H](OCCc2ccc(O)cc2)O[C@@H]2O[C@]3(C)CC[C@H]4[C@H](C)CC[C@@H]1[C@@]24OO3
- inhibition [4]: Active

SMILES: C[C@H]1[C@H](OC(=O)CCC(=O)OCCc2ccc(O)cc2)O[C@@H]2O[C@]3(C)CC[C@H]4[C@H](C)CC[C@@H]1[C@@]24OO3
- inhibition [5]: Active
- inhibition [2]: Active
- inhibition [6]: Active
- inhibition (Homo sapiens): inactive

SMILES: C[C@H]1[C@H](OC(=O)CCC(=O)Oc2ccc(CCO)cc2)O[C@@H]2O[C@]3(C)CC[C@H]4[C@H](C)CC[C@@H]1[C@@]24OO3
- inhibition [5]: Active
- inhibition [2]: Active
- inhibition (Homo sapiens): inactive

SMILES: CCc1c2c(nc3ccc(OC(=O)CCC(=O)O[C@@H]4O[C@@H]5O[C@]6(C)CC[C@H]7[C@H](C)CC[C@@H]([C@H]4C)[C@@]57OO6)cc13)-c1cc3c(c(=O)n1C2)COC(=O)[C@]3(O)CC
- IC50 (SK-MEL-24): 320 nM
- IC50 [1]: 3200 nM
- inhibition (Homo sapiens): Active
- inhibition [7]: Active
- inhibition [8]: Active
- IC50 (RPMI-7951): 50 nM

SMILES: CCc1c2c(nc3ccc(O)cc13)-c1cc3c(c(=O)n1C2)COC(=O)[C@]3(O)CC [7-ETHYL-10-HYDROXYCAMPTOTHECIN]
- IC50 (SK-MEL-24): 480 nM
- IC50 [1]: 510 nM
- IC50 (RPMI-7951): 260 nM

SMILES: COc1cc(/C=C/C(=O)CC(=O)/C=C/c2ccc(OC(=O)CCC(=O)O[C@@H]3O[C@@H]4O[C@]5(C)CC[C@H]6[C@H](C)CC[C@@H]([C@H]3C)[C@@]46OO5)cc2)ccc1OC(=O)CCC(=O)O[C@@H]1O[C@@H]2O[C@]3(C)CC[C@H]4[C@H](C)CC[C@@H]([C@H]1C)[C@@]24OO3
- inhibition [3]: inactive

SMILES: C[C@H]1[C@H](O)O[C@@H]2O[C@@]3(C)CC[C@H]4[C@H](C)CC[C@@H]1[C@@]24OO3
- inhibition [4]: inactive

SMILES: C=C(C)[C@H]1CC=C(COC(=O)CCC(=O)O[C@@H]2O[C@@H]3O[C@@]4(C)CC[C@H]5[C@H](C)CC[C@@H]([C@H]2C)[C@@]35OO4)CC1
- inhibition [3]: inactive

SMILES: C[C@@H]1CC[C@H]2[C@@H](C)C(=O)O[C@@H]3O[C@@]4(C)CC[C@@H]1[C@]32OO4
- inhibition [3]: inactive

SMILES: COc1cc(/C=C/C(=O)CC(=O)/C=C/c2ccc(OC(=O)CCC(=O)O[C@@H]3O[C@@H]4O[C@]5(C)CC[C@H]6[C@H](C)CC[C@@H]([C@H]3C)[C@@]46OO5)c(OC)c2)ccc1O
- inhibition [4]: Active
- inhibition [2]: Active

SMILES: C[C@H]1[C@H](OC(=O)CCC(=O)O)O[C@@H]2O[C@@]3(C)CC[C@H]4[C@H](C)CC[C@@H]1[C@@]24OO3
- inhibition [4]: inactive
- inhibition [2]: Active

SMILES: CC(=O)O[C@H]1C(=O)[C@@]2(C)[C@H]([C@H](OC(=O)c3ccccc3)[C@]3(O)C[C@H](OC(=O)[C@H](O)[C@@H](NC(=O)c4ccccc4)c4ccccc4)C(C)=C1C3(C)C)[C@]1(OC(C)=O)CO[C@@H]1C[C@@H]2O [PACLITAXEL]
- IC50 (SK-MEL-24): 4730 nM
- IC50 [1]: 78900 nM
- IC50 (RPMI-7951): 13 nM

Reference: ChEMBL document CHEMBL4613320, “Artemisinin Derivatives with Antimelanoma Activity Show Inhibitory Effect against Human DNA Topoisomerase 1” (ACS Med Chem Lett, 2020)
